{"data": "Measurements pooled from the literature", "target": "Mitogen-activated protein kinase 11 (MAPK11, Homo sapiens, UniProt Q15759)", "technique": "competition with immobilised ligand"}
{"SMILES": "O=S(=O)(NC1CCC(c2cc(F)ccc2F)(S(=O)(=O)c2ccc(Cl)cc2)CC1)C(F)(F)F (stereo not shown)", "read-out": "cell-free assay", "concentration": "1 µM", "remaining binding [%]": 94}
{"SMILES": "C[C@@H]1CCN(c2nccc(-c3cnn4ncccc34)n2)C1", "read-out": "binding", "concentration": "1 µM", "remaining binding [%]": 100}
{"SMILES": "Nc1ncc2c(n1)-c1c([nH]c3ccc(C#CC4CC4)cc13)CCCC2", "read-out": "binding", "concentration": "1 µM", "remaining binding [%]": 100}
{"SMILES": "COc1cnc(Nc2cccc(S(N)(=O)=O)c2)nc1N1CCN(c2ccccc2)C(=O)C1", "read-out": "binding", "concentration": "1 µM", "remaining binding [%]": 100}
{"SMILES": "O=C(c1ccc(Nc2ncc(Cl)c(-c3cc4ccccc4s3)n2)cc1)N1CCC(N2CCCC2)CC1", "read-out": "binding", "concentration": "1 µM", "remaining binding [%]": 82}
{"SMILES": "COc1ncc2cc3ccccc3nc2c1C#N", "read-out": "cell-free assay", "concentration": "5 µM", "remaining binding [%]": 92}
{"SMILES": "C[C@@H]1CN(c2ccc3ncc(-c4ccc5[nH]nc(C6CC6)c5c4)n3n2)C[C@H](C)O1", "read-out": "binding", "concentration": "50 nM", "remaining binding [%]": 100}
{"SMILES": "NS(=O)(=O)c1cc(NC(=O)C2(c3ccccc3Cl)CC2)ccc1Oc1cccc(Cl)c1", "read-out": "cell-free assay", "concentration": "1 µM", "remaining binding [%]": 68}
{"SMILES": "O=C(c1ccc(Nc2nccc(-c3cc4ccccc4s3)n2)cc1)N1CCC(N2CCCC2)CC1", "read-out": "binding", "concentration": "1 µM", "remaining binding [%]": 95}
{"SMILES": "C[C@@H](c1ccc(-n2cnc3c(N)ncnc32)cc1)N1CCc2nn(C)c(Cc3ccccc3)c2C1=O", "read-out": "binding", "concentration": "0.1 µM", "remaining binding [%]": 92}
{"SMILES": "CN(CCCC(F)(F)F)c1nccc(-c2cnn3ncccc23)n1", "read-out": "binding", "concentration": "1 µM", "remaining binding [%]": 93}
{"SMILES": "O=C(NCCCN1CCOCC1)c1ccc(Nc2ncc(Cl)c(-c3ccc(Cl)s3)n2)cc1", "read-out": "binding", "concentration": "1 µM", "remaining binding [%]": 98}
{"SMILES": "CN(C)c1ncc(F)c(-c2cnn3ncccc23)n1", "read-out": "binding", "concentration": "1 µM", "remaining binding [%]": 100}
{"SMILES": "CC(C)(C)c1ccc(-c2nc(CBr)nn2-c2cccc(O)c2)cc1", "read-out": "cell-free assay", "concentration": "10 µM", "remaining binding [%]": 99}
{"SMILES": "Cc1cc(C)c(-n2ccn3nc(-c4cccnc4)cc23)cc1NC(=O)c1cc(C#N)cc(S(F)(F)(F)(F)F)c1", "read-out": "cell-free assay", "concentration": "0.1 µM", "remaining binding [%]": 93.4}
{"SMILES": "FC(F)(F)Oc1cccc(-c2cnc3ccc(-c4ccncc4)nn23)c1", "read-out": "cell-free assay", "concentration": "5 µM", "remaining binding [%]": 89}
{"SMILES": "CCS(=O)(=O)c1cc2cc(C[C@](O)(CC(C)(C)c3ccc(F)cc3C(N)=O)C(F)(F)F)[nH]c2cn1", "read-out": "cell-free assay", "concentration": "1 µM", "remaining binding [%]": 100}
{"SMILES": "CN(C)c1nccc(-c2cnn3ncccc23)n1", "read-out": "binding", "concentration": "1 µM", "remaining binding [%]": 100}
{"SMILES": "CN(C)CC#Cc1ccc(OCCCc2sc(N3CCc4cccc(C(=O)Nc5nc6ccccc6s5)c4C3)nc2C(=O)O)c(F)c1", "read-out": "cell-free assay", "concentration": "1 µM", "remaining binding [%]": 100}
{"SMILES": "Cc1cnn2ncc(-c3ccnc(N(C)C)n3)c2c1", "read-out": "binding", "concentration": "1 µM", "remaining binding [%]": 100}
{"SMILES": "C[C@@H]1CN(c2cc(-c3n[nH]c4ccc(OC5(C)CC5)cc34)ncn2)C[C@H](C)O1", "read-out": "cell-free assay", "concentration": "0.1 µM", "remaining binding [%]": 89}
{"SMILES": "O=C(Nc1c[nH]nc1C(=O)NC1CCNCC1)c1cc(F)cc(F)c1", "read-out": "binding", "concentration": "1 µM", "remaining binding [%]": 97}
